Measurements published in ChEMBL document CHEMBL3758107, “Lead optimization of the VU0486321 series of mGlu(1) PAMs. Part 2: SAR of alternative 3-methyl heterocycles and progress towards an in vivo tool” (Bioorg Med Chem Lett, 2016).

Assays:
[1] = target: T1, Metabotropic glutamate receptor 1 (Homo sapiens, UniProt Q13255); assay: Positive allosteric modulation of human mGlu1 receptor by cell based calcium mobilization; format: functional
Summary of the method: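 Calcium mobilization assay at mGlu1; EC50 and % Glu Max taken as the average of three independent experiments, each run in triplicate.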
Target sequence in this assay (Q13255 whole entry): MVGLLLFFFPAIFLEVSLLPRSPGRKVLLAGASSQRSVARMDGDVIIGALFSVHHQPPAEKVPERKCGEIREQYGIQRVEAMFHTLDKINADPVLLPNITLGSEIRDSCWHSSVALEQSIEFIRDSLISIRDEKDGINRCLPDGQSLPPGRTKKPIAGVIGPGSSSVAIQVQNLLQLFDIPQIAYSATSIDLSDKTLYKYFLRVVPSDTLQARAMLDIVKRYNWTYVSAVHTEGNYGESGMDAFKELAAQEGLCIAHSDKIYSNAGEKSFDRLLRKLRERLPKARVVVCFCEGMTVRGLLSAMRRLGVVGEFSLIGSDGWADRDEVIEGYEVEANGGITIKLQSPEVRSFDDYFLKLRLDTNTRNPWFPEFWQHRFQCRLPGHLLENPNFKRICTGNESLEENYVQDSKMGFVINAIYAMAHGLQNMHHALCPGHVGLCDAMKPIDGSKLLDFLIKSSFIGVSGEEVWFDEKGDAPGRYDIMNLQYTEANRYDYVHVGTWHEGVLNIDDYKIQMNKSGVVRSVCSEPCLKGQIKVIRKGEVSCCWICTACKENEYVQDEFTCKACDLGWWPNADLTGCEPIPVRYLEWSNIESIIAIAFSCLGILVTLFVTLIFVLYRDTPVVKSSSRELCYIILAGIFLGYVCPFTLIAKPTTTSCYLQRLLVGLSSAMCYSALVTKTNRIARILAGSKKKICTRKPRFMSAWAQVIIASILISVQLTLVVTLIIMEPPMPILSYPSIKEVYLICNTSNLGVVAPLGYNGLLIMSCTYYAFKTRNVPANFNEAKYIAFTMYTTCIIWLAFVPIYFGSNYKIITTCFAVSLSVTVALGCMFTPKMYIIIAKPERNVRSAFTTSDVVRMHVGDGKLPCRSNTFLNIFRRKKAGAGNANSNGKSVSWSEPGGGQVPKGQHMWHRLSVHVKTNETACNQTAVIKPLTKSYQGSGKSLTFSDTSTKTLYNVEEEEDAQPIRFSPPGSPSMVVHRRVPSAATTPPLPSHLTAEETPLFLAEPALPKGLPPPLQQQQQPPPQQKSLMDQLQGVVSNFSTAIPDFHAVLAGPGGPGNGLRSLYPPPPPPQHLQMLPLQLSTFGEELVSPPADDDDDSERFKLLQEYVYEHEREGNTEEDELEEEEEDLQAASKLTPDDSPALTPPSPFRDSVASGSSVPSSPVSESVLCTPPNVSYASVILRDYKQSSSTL

[2] = target: T1, Metabotropic glutamate receptor 1; assay: Positive allosteric modulation of human mGlu1 receptor at 10 uM by cell based calcium mobilization relative to glutamate; format: functional
Summary of the method: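 Calcium mobilization assay at mGlu1, tested at a single point of 10 μM; response given as % Glu Max.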
Target sequence in this assay (Q13255 19-1194 limits assumed): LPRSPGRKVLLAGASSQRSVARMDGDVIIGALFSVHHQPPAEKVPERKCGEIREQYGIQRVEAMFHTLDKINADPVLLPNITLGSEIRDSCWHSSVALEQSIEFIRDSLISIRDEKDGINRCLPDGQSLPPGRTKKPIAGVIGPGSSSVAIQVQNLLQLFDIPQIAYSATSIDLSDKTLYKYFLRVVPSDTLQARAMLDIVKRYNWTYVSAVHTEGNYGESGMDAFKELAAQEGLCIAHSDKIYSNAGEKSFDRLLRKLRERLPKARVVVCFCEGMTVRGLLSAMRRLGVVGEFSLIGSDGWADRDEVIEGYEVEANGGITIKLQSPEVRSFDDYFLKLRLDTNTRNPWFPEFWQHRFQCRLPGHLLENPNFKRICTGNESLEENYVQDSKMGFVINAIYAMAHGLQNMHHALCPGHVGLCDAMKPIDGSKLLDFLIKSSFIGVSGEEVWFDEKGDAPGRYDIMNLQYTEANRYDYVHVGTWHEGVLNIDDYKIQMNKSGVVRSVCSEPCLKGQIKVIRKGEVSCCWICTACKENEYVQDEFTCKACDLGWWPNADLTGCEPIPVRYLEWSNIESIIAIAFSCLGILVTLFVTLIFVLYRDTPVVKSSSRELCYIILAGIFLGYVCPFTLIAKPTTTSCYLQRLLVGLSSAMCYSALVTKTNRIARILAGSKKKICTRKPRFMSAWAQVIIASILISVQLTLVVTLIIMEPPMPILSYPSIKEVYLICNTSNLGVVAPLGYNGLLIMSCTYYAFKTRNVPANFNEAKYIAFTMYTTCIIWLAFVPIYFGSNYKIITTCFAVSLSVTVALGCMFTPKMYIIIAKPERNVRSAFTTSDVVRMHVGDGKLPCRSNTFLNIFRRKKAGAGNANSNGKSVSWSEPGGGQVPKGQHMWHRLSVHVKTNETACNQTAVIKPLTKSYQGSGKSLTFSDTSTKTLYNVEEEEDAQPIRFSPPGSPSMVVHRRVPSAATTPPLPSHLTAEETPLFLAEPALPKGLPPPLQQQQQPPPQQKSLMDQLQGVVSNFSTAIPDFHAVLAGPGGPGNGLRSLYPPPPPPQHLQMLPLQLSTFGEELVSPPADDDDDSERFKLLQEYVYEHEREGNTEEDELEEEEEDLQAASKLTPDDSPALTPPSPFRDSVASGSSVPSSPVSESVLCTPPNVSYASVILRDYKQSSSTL

[3] = target: T2, Metabotropic glutamate receptor 4 (Homo sapiens, UniProt Q14833); assay: Positive allosteric modulation of human mGlu4 receptor by cell based calcium mobilization; format: functional
[4] = target: T2, Metabotropic glutamate receptor 4; assay: Positive allosteric modulation of human mGlu4 receptor assessed as glutamate-induced calcium mobilization at 10 uM by cell based assay relative to PHCCC; format: functional
Homo sapiens = species on record: Homo sapiens; assay: Selectivity ratio of EC50 for human mGlu4 receptor to EC50 for human mGlu1 receptor

T2 sequence (Q14833 whole entry): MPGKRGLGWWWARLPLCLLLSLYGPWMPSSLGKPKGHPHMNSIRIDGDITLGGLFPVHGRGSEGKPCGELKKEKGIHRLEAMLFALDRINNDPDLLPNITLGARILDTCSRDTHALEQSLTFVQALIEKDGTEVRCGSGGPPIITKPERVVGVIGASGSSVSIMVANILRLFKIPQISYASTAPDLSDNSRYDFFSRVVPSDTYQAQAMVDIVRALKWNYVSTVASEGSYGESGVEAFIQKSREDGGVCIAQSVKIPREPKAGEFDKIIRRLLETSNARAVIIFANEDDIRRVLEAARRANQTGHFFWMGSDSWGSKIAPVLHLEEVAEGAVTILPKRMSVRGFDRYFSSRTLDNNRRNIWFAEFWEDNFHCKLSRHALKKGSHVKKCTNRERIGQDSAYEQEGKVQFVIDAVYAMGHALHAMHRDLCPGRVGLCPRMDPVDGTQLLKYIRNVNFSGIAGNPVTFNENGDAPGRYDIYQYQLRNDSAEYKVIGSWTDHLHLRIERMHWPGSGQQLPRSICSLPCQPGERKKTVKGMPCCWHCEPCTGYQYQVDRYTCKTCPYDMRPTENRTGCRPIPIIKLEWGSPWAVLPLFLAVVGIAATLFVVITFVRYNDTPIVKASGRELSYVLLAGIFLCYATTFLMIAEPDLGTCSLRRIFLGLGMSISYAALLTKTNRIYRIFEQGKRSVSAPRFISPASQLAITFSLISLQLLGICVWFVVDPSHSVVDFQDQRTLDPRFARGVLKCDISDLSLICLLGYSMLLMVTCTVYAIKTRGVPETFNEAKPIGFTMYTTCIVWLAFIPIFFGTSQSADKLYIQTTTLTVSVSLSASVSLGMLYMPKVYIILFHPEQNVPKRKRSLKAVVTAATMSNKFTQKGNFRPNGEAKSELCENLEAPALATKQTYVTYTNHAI

| Structure (SMILES) | EC50 ([1]; read-out: EC50) [nM] | EC50 ([1]; read-out: pEC50 (converted)) [nM] | %max [2] [%] | EC50 [3] [nM] | %max [4] [%] | Ratio EC50 (Homo sapiens) |
| --- | --- | --- | --- | --- | --- | --- |
| Cn1ccnc1C(=O)Nc1ccc(N2C(=O)c3cccnc3C2=O)c(Cl)c1 | > 10000 |  | 44 | > 10000 |  |  |
| Cc1ccc2c(c1)C(=O)N(c1ccc(NC(=O)c3ncoc3C)c(F)c1)C2=O |  |  | 14 |  |  |  |
| Cn1cccc1C(=O)Nc1ccc(N2C(=O)c3ccccc3C2=O)c(Cl)c1 | 5260 |  | 95 |  |  |  |
| Cc1ccc2c(c1)C(=O)N(c1ccc(NC(=O)c3ncsc3C)c(F)c1)C2=O |  |  | 36 |  |  |  |
| Cc1cn[nH]c1C(=O)Nc1ccc(N2C(=O)c3ccc(Cl)cc3C2=O)c(Cl)c1 | 855 |  | 113 | 3380 | 117 | 3.9 |
| Cc1cn[nH]c1C(=O)Nc1ccc(N2C(=O)c3ccc(F)cc3C2=O)c(Cl)c1 | 632 |  | 106 | 6200 | 59 | 9.8 |
| Cc1scnc1C(=O)Nc1ccc(N2C(=O)c3ccccc3C2=O)cc1F |  |  | 45 |  |  |  |
| Cc1ocnc1C(=O)Nc1ccc(N2C(=O)c3cccnc3C2=O)cc1F |  |  | 9 |  |  |  |
| Cc1scnc1C(=O)Nc1ccc(N2C(=O)c3ccc(F)cc3C2=O)cc1F |  |  | 45 |  |  |  |
| Cc1cn[nH]c1C(=O)Nc1ccc(N2C(=O)c3ccccc3C2=O)c(Cl)c1 | 1240 |  | 107 |  |  |  |
| Cc1ocnc1C(=O)Nc1ccc(N2C(=O)c3ccccc3C2=O)cc1F |  |  | 18 |  |  |  |
| Cc1ccc2c(c1)C(=O)N(c1ccc(NC(=O)c3[nH]ncc3C)cc1Cl)C2=O | 557 |  | 106 | 2750 | 133 | 4.9 |
| Cc1[nH]ccc1C(=O)Nc1ccc(N2C(=O)c3ccccc3C2=O)c(Cl)c1 | > 10000 |  |  |  |  |  |
| Cc1cc[nH]c1C(=O)Nc1ccc(N2C(=O)c3ccccc3C2=O)c(Cl)c1 | 3420 | 3470 | 95 |  |  |  |
| Cc1ocnc1C(=O)Nc1ccc(N2C(=O)c3cccc(F)c3C2=O)cc1F |  |  | 36 |  |  |  |
| Cn1ccnc1C(=O)Nc1ccc(N2C(=O)c3ccc(F)cc3C2=O)c(Cl)c1 | 673 |  | 87 | 1070 | 63 | 1.5 |
| Cc1ccsc1C(=O)Nc1ccc(N2C(=O)c3ccccc3C2=O)c(Cl)c1 | 1890 |  | 105 |  |  |  |
| CN1CCC[C@@H]1C(=O)Nc1ccc(N2C(=O)c3ccccc3C2=O)c(Cl)c1 | > 10000 |  |  |  |  |  |
| Cn1ccnc1C(=O)Nc1ccc(N2C(=O)c3ccccc3C2=O)c(Cl)c1 | 374 | 355 | 59 |  |  |  |
| Cc1ocnc1C(=O)Nc1ccc(N2C(=O)c3ccc(F)cc3C2=O)cc1F |  |  | 16 |  |  |  |
| Cn1ccnc1C(=O)Nc1ccc(N2C(=O)c3ccc(Cl)cc3C2=O)c(Cl)c1 | 265 |  | 103 | 1570 | 145 | 5.9 |
| Cc1scnc1C(=O)Nc1ccc(N2C(=O)c3cccnc3C2=O)cc1F |  |  | 42 |  |  |  |
| Cc1cccc2c1C(=O)N(c1ccc(NC(=O)c3ncoc3C)c(F)c1)C2=O |  |  | 20 |  |  |  |
| CN1CCC[C@H]1C(=O)Nc1ccc(N2C(=O)c3ccccc3C2=O)c(Cl)c1 | > 10000 |  |  |  |  |  |
| Cc1ocnc1C(=O)Nc1ccc(N2C(=O)c3ccc(Cl)cc3C2=O)cc1F |  |  | 25 |  |  |  |
| Cc1ccc2c(c1)C(=O)N(c1ccc(NC(=O)c3ncoc3C)cc1Cl)C2=O | 41 |  | 98 | 198 | 75 | 4.8 |
| Cc1ocnc1C(=O)Nc1ccc(N2C(=O)c3ccc(F)cc3C2=O)c(Cl)c1 | 141 |  | 93 | 642 | 36 | 4.6 |
| Cc1ccc2c(c1)C(=O)N(c1ccc(NC(=O)c3nccn3C)cc1Cl)C2=O | 254 |  | 108 | 602 | 124 | 2.4 |
| Cc1cn[nH]c1C(=O)Nc1ccc(N2C(=O)c3cccnc3C2=O)c(Cl)c1 | > 10000 |  | 37 | > 10000 | 27 |  |

Other lines, results leading:

| EC50 ([1]; read-out: EC50) [nM] | EC50 ([1]; read-out: pEC50 (converted)) [nM] | %max [2] [%] | EC50 [3] [nM] | %max [4] [%] | Ratio EC50 (Homo sapiens) | Structure (SMILES) |
| --- | --- | --- | --- | --- | --- | --- |
| 469 | 479 | 91 | 519 | 39 | 0.9 | Cc1cccc2c1C(=O)N(c1ccc(NC(=O)c3ncoc3C)cc1Cl)C2=O |
|  |  | 17 |  |  |  | Cc1cccc2c1C(=O)N(c1ccc(NC(=O)c3ncsc3C)c(F)c1)C2=O |
| 232 |  | 104 | 1410 | 75 | 6.1 | Cc1cccc2c1C(=O)N(c1ccc(NC(=O)c3ncsc3C)cc1Cl)C2=O |
| 1470 |  | 100 |  |  |  | Cc1ocnc1C(=O)Nc1ccc(N2C(=O)c3ccccc3C2=O)c(Cl)c1 |
| > 10000 |  |  |  |  |  | Cc1ncsc1C(=O)Nc1ccc(N2C(=O)c3ccccc3C2=O)c(Cl)c1 |
| 187 |  | 111 | 474 | 52 | 2.5 | Cc1scnc1C(=O)Nc1ccc(N2C(=O)c3cccc(F)c3C2=O)c(Cl)c1 |
| 63 |  | 98 | 306 | 52 | 4.9 | Cc1scnc1C(=O)Nc1ccc(N2C(=O)c3ccc(F)cc3C2=O)c(Cl)c1 |
| 51 |  | 91 | 1980 | 169 | 39.1 | Cc1scnc1C(=O)Nc1ccc(N2C(=O)c3ccc(Cl)cc3C2=O)c(Cl)c1 |
| 191 |  | 98 | > 10000 |  |  | Cc1scnc1C(=O)Nc1ccc(N2C(=O)c3cccnc3C2=O)c(Cl)c1 |
|  |  | 27 |  |  |  | Cc1ocnc1C(=O)Nc1ccc(N2C(=O)c3cccc(Cl)c3C2=O)cc1F |
|  |  | 22 |  |  |  | Cc1scnc1C(=O)Nc1ccc(N2C(=O)c3cccc(Cl)c3C2=O)cc1F |
| 599 | 22.4 | 83 | > 10000 |  |  | Cc1cn[nH]c1C(=O)Nc1ccc(N2C(=O)c3cccc(F)c3C2=O)c(Cl)c1 |
| 54 |  | 104 | 405 | 67 | 7.4 | Cc1ocnc1C(=O)Nc1ccc(N2C(=O)c3ccc(Cl)cc3C2=O)c(Cl)c1 |
| > 10000 |  | 30 | 506 | 32 |  | Cc1cccc2c1C(=O)N(c1ccc(NC(=O)c3nccn3C)cc1Cl)C2=O |
| 1700 |  | 91 | 2530 | 45 | > 5.9 | Cc1ocnc1C(=O)Nc1ccc(N2C(=O)c3cccnc3C2=O)c(Cl)c1 |
| 241 | 1700 | 98 | > 10000 |  | 1.7 | Cc1ocnc1C(=O)Nc1ccc(N2C(=O)c3cccc(F)c3C2=O)c(Cl)c1 |
| 1370 |  | 121 | > 10000 | 59 |  | Cc1scnc1C(=O)Nc1ccc(N2C(=O)c3cccc(Cl)c3C2=O)c(Cl)c1 |
| 1510 |  | 105 |  |  |  | Cc1sccc1C(=O)Nc1ccc(N2C(=O)c3ccccc3C2=O)c(Cl)c1 |
| > 10000 |  |  |  |  |  | Cc1ncoc1C(=O)Nc1ccc(N2C(=O)c3ccccc3C2=O)c(Cl)c1 |
| 4940 |  | 110 | > 10000 |  |  | Cc1cn[nH]c1C(=O)Nc1ccc(N2C(=O)c3cccc(C)c3C2=O)c(Cl)c1 |
|  |  | 40 |  |  |  | Cc1scnc1C(=O)Nc1ccc(N2C(=O)c3ccc(Cl)cc3C2=O)cc1F |
| > 10000 |  | 43 | 1090 | 42 |  | Cn1ccnc1C(=O)Nc1ccc(N2C(=O)c3cccc(F)c3C2=O)c(Cl)c1 |
| 22 |  | 86 | 1120 | 161 | 51.1 | Cc1ccc2c(c1)C(=O)N(c1ccc(NC(=O)c3ncsc3C)cc1Cl)C2=O |
|  |  | 43 |  |  |  | Cc1scnc1C(=O)Nc1ccc(N2C(=O)c3cccc(F)c3C2=O)cc1F |
| 1290 | 1320 | 112 | 983 | 24 | 0.7 | Cc1ocnc1C(=O)Nc1ccc(N2C(=O)c3cccc(Cl)c3C2=O)c(Cl)c1 |
| 56 | 58.9 | 96 |  |  |  | Cc1scnc1C(=O)Nc1ccc(N2C(=O)c3ccccc3C2=O)c(Cl)c1 |
| > 10000 |  | 94 | > 10000 |  |  | Cc1cn[nH]c1C(=O)Nc1ccc(N2C(=O)c3cccc(Cl)c3C2=O)c(Cl)c1 |
| > 10000 |  | 30 | > 10000 | 30 |  | Cn1ccnc1C(=O)Nc1ccc(N2C(=O)c3cccc(Cl)c3C2=O)c(Cl)c1 |
